Laboratory results published in ChEMBL document CHEMBL1138354, “2-(2'-((dimethylamino)methyl)-4'-(fluoroalkoxy)-phenylthio)benzenamine derivatives as serotonin transporter imaging agents” (J Med Chem, 2007).

Legend:
[1] = test system: Striatum; assay: Biodistribution in iv dosed rat striatum assessed as radioactivity after 30 mins; type: ADME, organism-based; conditions: in vivo, 0.5 h
[2] = test system: Nucleic Acid; assay: Ratio of drug level in hippocampus to cerebellum in rat assessed as radioactivity after 30 mins; type: ADME, tissue-based; conditions: in vivo, 0.5 h
Outline: (§1)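 Groups of three normal rats under isoflurane received the [18F] tracer (10–100 μCi in 0.2 ml sterile water containing 1 mg/mL BSA) into the femoral vein. They were killed by cervical dislocation under anesthesia at the stated time. Cortex, striatum, hippocampus, hypothalamus and cerebellum were dissected, weighed and gamma-counted. %dose/g was set against a 100-fold diluted dose aliquot, and each region was divided by cerebellum.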

[3] = test system: Pancreas; assay: Biodistribution in iv dosed rat pancreas after 240 mins; type: ADME, organism-based; conditions: in vivo, 4 h
[4] = test system: Pancreas; assay: Biodistribution in iv dosed rat pancreas after 120 mins; type: ADME, organism-based; conditions: in vivo, 2 h
Outline: (§2)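 [18F]-labeled tracer was given to rats under isoflurane anesthesia: 0.2 ml sterile water with 1 mg/mL BSA and 10–100 μCi, into the femoral vein. Three rats per group. Animals were killed by cervical dislocation under anesthesia at the stated time. Organs were removed, weighed and counted. Uptake was calculated as percent dose against a 1% aliquot of the injected dose counted alongside.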

[5] = test system: Zone of skin; assay: Biodistribution in iv dosed rat skin after 120 mins; type: ADME, organism-based; conditions: in vivo, 2 h
Outline: (§3)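 Rats, 3 per group, under isoflurane. ¹⁸F tracer (10–100 μCi) in 0.2 ml sterile water with 1 mg/mL BSA injected into the femoral vein. Killed by cervical dislocation under anesthesia at the stated time. Organs removed, weighed and counted. % dose/organ calculated against counts of a 1% diluted aliquot of the injected dose.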

[6] = test system: Liver; assay: Biodistribution in iv dosed rat liver after 60 mins; type: ADME, organism-based; conditions: in vivo, 1 h; outline: as §2
[7] = test system: Brain; assay: Biodistribution in iv dosed rat brain after 120 mins; type: ADME, organism-based; conditions: in vivo, 2 h; outline: as §2
[8] = test system: Cortex; assay: Biodistribution in iv dosed rat cortex assessed as radioactivity after 240 mins; type: ADME, organism-based; conditions: in vivo, 4 h
Outline: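 Rats received the [18F] tracer under isoflurane anesthesia: 0.2 ml sterile water with 1 mg/mL BSA and 10–100 μCi, into the femoral vein. Three rats per group. After cervical dislocation under anesthesia, the cortex was dissected, weighed and gamma-counted. Percent dose/g was calculated against a 100-fold diluted aliquot of the injected dose.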

[9] = test system: Pancreas; assay: Biodistribution in iv dosed rat pancreas after 30 mins; type: ADME, organism-based; conditions: in vivo, 0.5 h; outline: as §3
[10] = test system: Pancreas; assay: Biodistribution in iv dosed rat pancreas after 60 mins; type: ADME, organism-based; conditions: in vivo, 1 h
[11] = test system: Nucleic Acid; assay: Ratio of drug level in striatum to cerebellum in rat assessed as radioactivity after 2 mins; type: ADME, tissue-based; conditions: in vivo
[12] = test system: Nucleic Acid; assay: Ratio of drug level in striatum to cerebellum in rat assessed as radioactivity after 30 mins; type: ADME, tissue-based; conditions: in vivo, 0.5 h; outline: as §1
[13] = test system: Nucleic Acid; assay: Ratio of drug level in cortex to cerebellum in rat assessed as radioactivity after 120 mins; type: ADME, tissue-based; conditions: in vivo, 2 h; outline: as §1
[14] = test system: Blood; assay: Biodistribution in iv dosed rat blood after 30 mins; type: ADME, organism-based; conditions: in vivo, 0.5 h; outline: as §2
[15] = test system: Liver; assay: Biodistribution in iv dosed rat liver after 30 mins; type: ADME, organism-based; conditions: in vivo, 0.5 h; outline: as §2
[16] = test system: Pancreas; assay: Biodistribution in iv dosed rat pancreas after 2 mins; type: ADME, organism-based; conditions: in vivo
[17] = test system: Blood; assay: Biodistribution in iv dosed rat blood after 60 mins; type: ADME, organism-based; conditions: in vivo, 1 h; outline: as §2
[18] = test system: Muscle tissue; assay: Biodistribution in iv dosed rat muscle after 2 mins; type: ADME, organism-based; conditions: in vivo; outline: as §2
[19] = test system: Nucleic Acid; assay: Ratio of drug level in hippocampus to cerebellum in rat assessed as radioactivity after 2 mins; type: ADME, tissue-based; conditions: in vivo
[20] = test system: Spleen; assay: Biodistribution in iv dosed rat spleen after 360 mins; type: ADME, organism-based; conditions: in vivo, 6 h
[21] = test system: Nucleic Acid; assay: Ratio of drug level in hypothalamus to cerebellum in rat after 360 mins; type: ADME, tissue-based; conditions: in vivo, 6 h
[22] = test system: Nucleic Acid; assay: Ratio of drug level in hippocampus to cerebellum in rat after 360 mins; type: ADME, tissue-based; conditions: in vivo, 6 h
[23] = test system: Zone of skin; assay: Biodistribution in iv dosed rat skin after 360 mins; type: ADME, organism-based; conditions: in vivo, 6 h
[24] = test system: Liver; assay: Biodistribution in iv dosed rat liver after 360 mins; type: ADME, organism-based; conditions: in vivo, 6 h; outline: as §2
[25] = test system: Brain; assay: Biodistribution in iv dosed rat brain after 360 mins; type: ADME, organism-based; conditions: in vivo, 6 h; outline: as §2
[26] = test system: Muscle tissue; assay: Biodistribution in iv dosed rat muscle after 360 mins; type: ADME, organism-based; conditions: in vivo, 6 h; outline: as §2
[27] = test system: Lung; assay: Biodistribution in iv dosed rat lung after 360 mins; type: ADME, organism-based; conditions: in vivo, 6 h; outline: as §2
[28] = test system: Heart; assay: Biodistribution in iv dosed rat heart after 360 mins; type: ADME, organism-based; conditions: in vivo, 6 h; outline: as §2
[29] = test system: Blood; assay: Biodistribution in iv dosed rat blood after 360 mins; type: ADME, organism-based; conditions: in vivo, 6 h; outline: as §2
[30] = test system: Nucleic Acid; assay: Ratio of drug level in cortex to cerebellum in rat after 360 mins; type: ADME, tissue-based; conditions: in vivo, 6 h
[31] = test system: Kidney; assay: Biodistribution in iv dosed rat kidney after 360 mins; type: ADME, organism-based; conditions: in vivo, 6 h; outline: as §2
[32] = test system: Bone; assay: Biodistribution in iv dosed rat bone after 360 mins; type: ADME, organism-based, Bone element; conditions: in vivo, 6 h; outline: as §2
[33] = test system: Nucleic Acid; assay: Ratio of drug level in striatum to cerebellum in rat after 360 mins; type: ADME, tissue-based; conditions: in vivo, 6 h

SMILES: CN(C)Cc1cc(OCC[18F])ccc1Sc1ccccc1N
- Drug uptake [1]: 0.8 % ID/g
- Ratio [2]: 2.59
- Drug uptake [3]: 0.04 %ID
- Drug uptake [4]: 0.08 %ID
- Drug uptake [5]: 4.32 %ID
- Drug uptake [6]: 3.74 %ID
- Drug uptake [7]: 0.63 %ID
- Drug uptake [8]: 0.07 % ID/g
- Drug uptake [9]: 0.24 %ID
- Drug uptake [10]: 0.19 %ID
- Ratio [11]: 1.22
- Ratio [12]: 2.69
- Ratio [13]: 4.6
- Drug uptake [14]: 4.74 %ID
- Drug uptake [15]: 4.24 %ID
- Drug uptake [16]: 0.92 %ID
- Drug uptake [17]: 3.1 %ID
- Drug uptake [18]: 16.55 %ID
- Ratio [19]: 1.19

SMILES: CN(C)Cc1cc(OCC[18F])ccc1Sc1ccc(Br)cc1N
- Drug uptake [1]: 1.09 % ID/g
- Ratio [2]: 1.63
- Drug uptake [5]: 7.07 %ID
- Drug uptake [20]: 0.29 %ID
- Ratio [21]: 4.32
- Ratio [22]: 3.08
- Drug uptake [23]: 6.52 %ID
- Drug uptake [6]: 3.45 %ID
- Drug uptake [7]: 2.16 %ID
- Drug uptake [8]: 0.82 % ID/g
- Ratio [11]: 0.96
- Ratio [12]: 1.86
- Ratio [13]: 2.9
- Drug uptake [24]: 1.86 %ID
- Drug uptake [25]: 1.36 %ID
- Drug uptake [26]: 8.98 %ID
- Drug uptake [14]: 5.7 %ID
- Drug uptake [27]: 1.89 %ID
- Drug uptake [28]: 0.13 %ID
- Drug uptake [29]: 4.75 %ID
- Ratio [30]: 3.2
- Drug uptake [15]: 4.58 %ID
- Drug uptake [31]: 1.13 %ID
- Drug uptake [17]: 7.05 %ID
- Drug uptake [18]: 18.2 %ID
- Ratio [19]: 0.88
- Drug uptake [32]: 15.3 %ID
- Ratio [33]: 3.8
